According to ChEMBL document CHEMBL1770125, “Amodiaquine analogues containing NO-donor substructures: synthesis and their preliminary evaluation as potential tools in the treatment of cerebral malaria” (Eur J Med Chem, 2011):
The source made the active and inactive calls. No cut-off for these calls is given here.

How the values were obtained:
Plasmodium falciparum [1] = experiment: Antiplasmodial activity against chloroquine-sensitive Plasmodium falciparum D10 assessed as inhibition of parasite LDH activity after 72 hrs by spectrophotometry; type: functional, organism-based; settings: D10, 72 h
In short: (§1)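 Asynchronous cultures (1-1.5% parasitemia, 1% final haematocrit) in human A+ RBCs were grown in RPMI 1640 with 1% AlbuMax, hypoxanthine, HEPES and glutamine, at 37 °C under 1% O₂/5% CO₂. IC50 is the mean±SD of ≥3 experiments.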

Plasmodium falciparum [2] = experiment: Antiplasmodial activity against chloroquine-resistant Plasmodium falciparum W2 assessed as inhibition of parasite LDH activity after 72 hrs by spectrophotometry; type: functional, organism-based; settings: W2, 72 h; in short: as §1
Rattus norvegicus [3] = organism: Rattus norvegicus; experiment: Vasodilatory activity in pre-contracted Wistar rat aortic rings in presence of 1 uM ODQ; type: functional, Aorta
In short: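 Endothelium-denuded aortic strips from male Wistar rats (180-200 g) were kept in Krebs-bicarbonate at 37 °C, pH 7.4. ODQ at 1 μM was added 5 min before contraction with 1 μM phenylephrine. Cumulative relaxation curves were recorded isometrically. EC50 is the mean of ≥5 determinations.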

Rattus norvegicus [4] = organism: Rattus norvegicus; experiment: Vasodilatory activity in pre-contracted Wistar rat aortic rings; type: functional, Aorta
In short: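 Aortic strips, endothelium removed, from male Wistar rats (180-200 g) were held in Krebs-bicarbonate at 37 °C, pH 7.4, gassed with 95% O₂/5% CO₂. After 90 min equilibration they were contracted with 1 μM phenylephrine. Cumulative concentration-response curves were run at plateau, with isometric recording. EC50 is the mean of ≥5 determinations.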

Plasmodium berghei [5] = experiment: Antiplasmodial activity against Plasmodium berghei ANKA infected in C57BL/6 mouse assessed as mouse survival 1.15 mg, ip daily for 5 days relative to control; type: functional, organism-based
In short: (§2)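 C57BL/6 mice aged 6-8 weeks were infected ip with 1x10⁶ PbA-GFP parasitized red blood cells. Parasitemia, motor behaviour, rectal temperature and weight were checked from day 5. Treatment began at late-stage CM, defined by neurological signs (ataxia, paralysis, poor righting, seizures, roll-over, coma). Doses were 100 μL ip daily for 5 days: 1.4 mg in 20% DMSO/20% PEG400/60% saline, 1.15 mg in saline.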

Plasmodium berghei [6] = experiment: Antiplasmodial activity against Plasmodium berghei ANKA infected in C57BL/6 mouse assessed as reduction in parasitemia at 1.15 mg, ip daily for 5 days measured upto 24 hrs relative to control; type: functional, organism-based; in short: as §2
Plasmodium berghei [7] = experiment: Antiplasmodial activity against Plasmodium berghei ANKA infected in C57BL/6 mouse assessed as reduction in parasitemia at 1 mg, ip daily for 5 days measured after 72 hrs relative to control; type: functional, organism-based
Plasmodium berghei [8] = experiment: Antiplasmodial activity against Plasmodium berghei ANKA infected in C57BL/6 mouse assessed as reduction in parasitemia at 1.15 mg, ip daily for 5 days measured after 72 hrs relative to control; type: functional, organism-based; in short: as §2
Plasmodium berghei [9] = experiment: Antiplasmodial activity against Plasmodium berghei ANKA infected in C57BL/6 mouse assessed as reduction in parasitemia at 1.4 mg, ip daily for 5 days measured after 72 hrs relative to control; type: functional, organism-based; in short: as §2
Plasmodium berghei [10] = experiment: Antiplasmodial activity against Plasmodium berghei ANKA infected in C57BL/6 mouse assessed as reduction in parasitemia at 1.4 mg, ip daily for 5 days measured upto 24 hrs relative to control; type: functional; set-up: scale not given: the % may be the effect or the level left; in short: as §2
Plasmodium berghei [11] = experiment: Antiplasmodial activity against Plasmodium berghei ANKA infected in C57BL/6 mouse assessed as mouse survival at 1.4 mg, ip daily for 5 days relative to control; type: functional; in short: as §2
Plasmodium berghei [12] = experiment: Antiplasmodial activity against Plasmodium berghei ANKA infected in C57BL/6 mouse assessed as reduction in parasitemia at 1 mg, ip daily for 5 days measured upto 24 hrs relative to control; type: functional; set-up: scale not given: the % may be the effect or the level left
Plasmodium berghei [13] = experiment: Antiplasmodial activity against Plasmodium berghei ANKA infected in C57BL/6 mouse assessed as mouse survival at 1 mg, ip daily for 5 days relative to control; type: functional
[14] = Rattus norvegicus, Aorta, read-out: EC50

CCN(CCCCCCO[N+](=O)[O-])Cc1cc(Nc2ccnc3cc(Cl)ccc23)ccc1O
IC50 (Plasmodium falciparum [1]): 31 nM
IC50 (Plasmodium falciparum [2]): 28 nM
EC50 (Rattus norvegicus [3]; [14]): > 30000 nM
EC50 (Rattus norvegicus [4]; [14]): 450 nM

O=[N+]([O-])OCCC1CCNCC1
IC50 (Plasmodium falciparum [1]): > 5000 nM
IC50 (Plasmodium falciparum [2]): > 5000 nM

CN(C)CCCOc1no[n+]([O-])c1-c1ccccc1
IC50 (Plasmodium falciparum [1]): > 5000 nM
IC50 (Plasmodium falciparum [2]): 4940 nM
EC50 (Rattus norvegicus [4]; [14]): 30 nM

CCN(CCOc1no[n+]([O-])c1-c1ccccc1)Cc1cc(Nc2ccnc3cc(Cl)ccc23)ccc1O
IC50 (Plasmodium falciparum [1]): 23 nM
IC50 (Plasmodium falciparum [2]): 24 nM
EC50 (Rattus norvegicus [3]; [14]): > 10000 nM
EC50 (Rattus norvegicus [4]; [14]): 1200 nM

O=[N+]([O-])OCCCN1CCNCC1
IC50 (Plasmodium falciparum [1]): > 5000 nM
IC50 (Plasmodium falciparum [2]): > 5000 nM

CCN(CCCCC(CO[N+](=O)[O-])O[N+](=O)[O-])Cc1cc(Nc2ccnc3cc(Cl)ccc23)ccc1O (stereo not given)
Survival (Plasmodium berghei [5]): inactive
IC50 (Plasmodium falciparum [1]): 38 nM
Activity (Plasmodium berghei [6]): inactive
IC50 (Plasmodium falciparum [2]): 21 nM
Activity (Plasmodium berghei [7]): Active
EC50 (Rattus norvegicus [3]; [14]): > 30000 nM
Activity (Plasmodium berghei [8]): Active
EC50 (Rattus norvegicus [4]; [14]): 220 nM

O=[N+]([O-])OCCCN1CCN(Cc2cc(Nc3ccnc4cc(Cl)ccc34)ccc2O)CC1
IC50 (Plasmodium falciparum [1]): 18 nM
IC50 (Plasmodium falciparum [2]): 34 nM
EC50 (Rattus norvegicus [3]; [14]): 3600 nM
EC50 (Rattus norvegicus [4]; [14]): 79 nM

O=[N+]([O-])OCCN1CCNCC1
IC50 (Plasmodium falciparum [1]): > 5000 nM
IC50 (Plasmodium falciparum [2]): > 5000 nM

O=[N+]([O-])OCCCNCc1cc(Nc2ccnc3cc(Cl)ccc23)ccc1O
IC50 (Plasmodium falciparum [1]): 27 nM
IC50 (Plasmodium falciparum [2]): 62 nM
EC50 (Rattus norvegicus [3]; [14]): 11000 nM
EC50 (Rattus norvegicus [4]; [14]): 420 nM

O=[N+]([O-])OCC1CCNCC1
IC50 (Plasmodium falciparum [1]): > 5000 nM
IC50 (Plasmodium falciparum [2]): > 5000 nM

O=[N+]([O-])OCCN1CCN(Cc2cc(Nc3ccnc4cc(Cl)ccc34)ccc2O)CC1
IC50 (Plasmodium falciparum [1]): 55 nM
IC50 (Plasmodium falciparum [2]): 138 nM
EC50 (Rattus norvegicus [3]; [14]): 6500 nM
EC50 (Rattus norvegicus [4]; [14]): 120 nM

O=[N+]([O-])OCCC1CCN(Cc2cc(Nc3ccnc4cc(Cl)ccc34)ccc2O)CC1
IC50 (Plasmodium falciparum [1]): 19 nM
IC50 (Plasmodium falciparum [2]): 25 nM
EC50 (Rattus norvegicus [3]; [14]): > 30000 nM
EC50 (Rattus norvegicus [4]; [14]): 100 nM

CCNCCCCCCO[N+](=O)[O-]
IC50 (Plasmodium falciparum [1]): > 5000 nM
IC50 (Plasmodium falciparum [2]): > 5000 nM

CCN(CC)Cc1cc(Nc2ccnc3cc(Cl)ccc23)ccc1O.Cl
IC50 (Plasmodium falciparum [1]): 12 nM
IC50 (Plasmodium falciparum [2]): 16 nM
Activity (Plasmodium berghei [7]): Active
EC50 (Rattus norvegicus [3]): Not Active
EC50 (Rattus norvegicus [4]): Not Active

CCNCCCCC(CO[N+](=O)[O-])O[N+](=O)[O-] (stereo not given)
IC50 (Plasmodium falciparum [1]): > 5000 nM
IC50 (Plasmodium falciparum [2]): > 5000 nM

CCN(CCOc1no[n+]([O-])c1S(=O)(=O)c1ccccc1)Cc1cc(Nc2ccnc3cc(Cl)ccc23)ccc1O.Cl.Cl.Cl
IC50 (Plasmodium falciparum [1]): 46 nM
Activity (Plasmodium berghei [9]): Active
IC50 (Plasmodium falciparum [2]): 152 nM
Activity (Plasmodium berghei [7]): Active
EC50 (Rattus norvegicus [3]; [14]): 1000 nM
Activity (Plasmodium berghei [8]): Active
Activity (Plasmodium berghei [10]): 76%
Survival (Plasmodium berghei [11]): 23%
EC50 (Rattus norvegicus [4]; [14]): 17 nM
Activity (Plasmodium berghei [12]): 72%
Survival (Plasmodium berghei [13]): 8%

CN(C)CCCOc1no[n+]([O-])c1S(=O)(=O)c1ccccc1
IC50 (Plasmodium falciparum [1]): > 5000 nM
IC50 (Plasmodium falciparum [2]): > 5000 nM
EC50 (Rattus norvegicus [3]; [14]): > 10000 nM
EC50 (Rattus norvegicus [4]; [14]): 14300 nM

CCN(CCCO[N+](=O)[O-])Cc1cc(Nc2ccnc3cc(Cl)ccc23)ccc1O
IC50 (Plasmodium falciparum [1]): 27 nM
IC50 (Plasmodium falciparum [2]): 31 nM
EC50 (Rattus norvegicus [3]; [14]): 3300 nM
EC50 (Rattus norvegicus [4]; [14]): 450 nM

O=[N+]([O-])OCC1CCN(Cc2cc(Nc3ccnc4cc(Cl)ccc34)ccc2O)CC1
IC50 (Plasmodium falciparum [1]): 19 nM
IC50 (Plasmodium falciparum [2]): 28 nM
EC50 (Rattus norvegicus [3]; [14]): > 30000 nM
EC50 (Rattus norvegicus [4]; [14]): 100 nM
